# Test results from ChEMBL document CHEMBL3351795, “Discovery of Cathepsin S Inhibitor LY3000328 for the Treatment of Abdominal Aortic Aneurysm” (ACS Med Chem Lett, 2014).
# The source made the active and inactive calls. The calls are words filed in the database; no cut-off is given here.
# Experiments:
# Procathepsin L = Procathepsin L (Homo sapiens, UniProt P07711); assay: Inhibition of human cathepsin L using benzyloxycarbonyl-L-Leucyl-L-Arginine 4-Methyl-coumaryl-7-amide substrate by FRET assay
# Rattus norvegicus = species: Rattus norvegicus; assay: Inhibition of rat cathepsin S G137C mutant using benzyloxycarbonyl-L-Leucyl-L-Arginine 4-Methyl-coumaryl-7-amide substrate by FRET assay
# Cathepsin S [1] = molecular target: Cathepsin S (Mus musculus, UniProt O70370); assay: Inhibition of mouse cathepsin S using benzyloxycarbonyl-L-Leucyl-L-Arginine 4-Methyl-coumaryl-7-amide substrate by FRET assay
# Cathepsin S [2] = molecular target: Cathepsin S (Homo sapiens, UniProt P25774); assay: Inhibition of human cathepsin S using benzyloxycarbonyl-L-Leucyl-L-Arginine 4-Methyl-coumaryl-7-amide substrate by FRET assay
# [3] = AUC (0 to 24 hrs) in 129SvEv mouse model of CaCl2-induced abdominal aortic aneurysm at 3 mg/kg dosed through oral gavage BID for 4 weeks with first dose given one day prior to surgery; format: ADME, organism-based, Abdomen; parameters: time < 24 hr, dose 3 mg/kg, route oral; details: in vivo
# [4] = Drug metabolism in dog liver microsomes after 30 mins at 4 uM; format: ADME, Canis lupus familiaris; details: read-out: Drug metabolism
# Plasma [5] = assay: Stability in human plasma assessed as loss of parent compound after 30 mins; format: ADME, cell-free; details: 0.5 h
# Procedure, shortened: (§1)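 Compound incubated in human or rat plasma for up to 30 min; loss of parent compound tested for statistical significance.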
# Mus musculus [6] = assay: Inhibition of CaCl2-induced abdominal aortic aneurysm in 129SvEv mouse assessed as reduction in aortic diameter at 1 to 30 mg/kg dosed through oral gavage BID for 4 weeks with first dose given one day prior to surgery; format: functional, organism-based; details: Abdomen
# Mus musculus [7] = assay: Inhibition of CaCl2-induced abdominal aortic aneurysm in 129SvEv mouse assessed as reduction in aortic diameter at 30 mg/kg dosed through oral gavage BID for 4 weeks with first dose given one day prior to surgery; format: functional; details: Abdomen
# CYP3A4 = CYP3A4 (Homo sapiens, UniProt P08684); assay: Inhibition of CYP3A4 (unknown origin) using midazolam substrate at 10 uM; format: ADME; details: probe midazolam
# [8] = Clearance in Beagle dog at 1 mg/kg, iv or 3 mg/kg, po; format: ADME, organism-based, Canis lupus familiaris; details: in vivo
# CYP2C9 = CYP2C9 (Homo sapiens, UniProt P11712); assay: Inhibition of CYP2C9 (unknown origin) using diclofenac substrate at 10 uM; format: ADME; details: probe diclofenac
# hERG = hERG (Homo sapiens, UniProt Q12809); assay: Displacement of [3H]astemizole form human ERG expressed in HEK293 cell membranes at 100 uM; details: HEK293 cell membranes that express human ERG, probe [3H]astemizole
# [9] = Dissociation constant, basic pKa of the compound; format: physicochemical
# Mus musculus [10] = assay: Inhibition of CaCl2-induced abdominal aortic aneurysm in 129SvEv mouse assessed as reduction in aortic diameter at 10 mg/kg dosed through oral gavage BID for 4 weeks with first dose given one day prior to surgery; format: functional; details: Abdomen
# [11] = Lipophilicity, log D of the compound at pH 4.0; format: physicochemical; details: buffer
# [12] = Drug metabolism in rat liver microsomes after 30 mins at 4 uM; format: ADME; details: read-out: Drug metabolism
# Mus musculus [13] = assay: Inhibition of CaCl2-induced abdominal aortic aneurysm in 129SvEv mouse assessed as reduction in aortic diameter at 3 mg/kg dosed through oral gavage BID for 4 weeks with first dose given one day prior to surgery; format: functional; details: Abdomen
# [14] = Lipophilicity, log P of the compound; format: physicochemical; details: octanol/water
# Plasma [15] = assay: Stability in rat plasma assessed as loss of parent compound after 30 mins; format: ADME, cell-free; details: 0.5 h; procedure, shortened: as §1
# [16] = Oral bioavailability in Beagle dog at 3 mg/kg; format: ADME, organism-based, Canis lupus familiaris; details: in vivo
# CYP2D6 = CYP2D6 (Homo sapiens, UniProt P10635); assay: Inhibition of CYP2D6 (unknown origin) using bufuralol substrate at 10 uM; format: ADME; details: probe bufuralol
# [17] = AUC (0 to 24 hrs) in 129SvEv mouse model of CaCl2-induced abdominal aortic aneurysm at 1 mg/kg dosed through oral gavage BID for 4 weeks with first dose given one day prior to surgery; format: ADME, organism-based, Abdomen; parameters: time < 24 hr, dose 1 mg/kg, route oral; details: in vivo
# [18] = Solubility in simulated gastric fluid; format: ADME
# MDCK = assay: Permeability from apical to basolateral side in MDCK cells at 2.5 uM incubated for 1 hr; format: ADME, cell-based, Canis lupus familiaris; details: dog
# Mus musculus [19] = assay: Inhibition of CaCl2-induced abdominal aortic aneurysm in 129SvEv mouse assessed as reduction in aortic diameter at 1 mg/kg dosed through oral gavage BID for 4 weeks with first dose given one day prior to surgery; format: functional; details: Abdomen
# [20] = Drug metabolism in mouse liver microsomes after 30 mins at 4 uM; format: ADME; details: read-out: Drug metabolism
# [21] = Volume of distribution in Beagle dog at 1 mg/kg, iv or 3 mg/kg, po; format: ADME, organism-based, Canis lupus familiaris; details: in vivo
# [22] = AUC (0 to 24 hrs) in 129SvEv mouse model of CaCl2-induced abdominal aortic aneurysm at 10 mg/kg dosed through oral gavage BID for 4 weeks with first dose given one day prior to surgery; format: ADME, organism-based, Abdomen; parameters: time < 24 hr, dose 10 mg/kg, route oral; details: in vivo
# [23] = AUC (0 to 24 hrs) in 129SvEv mouse model of CaCl2-induced abdominal aortic aneurysm at 30 mg/kg dosed through oral gavage BID for 4 weeks with first dose given one day prior to surgery; format: ADME, organism-based, Abdomen; parameters: time < 24 hr, dose 30 mg/kg, route oral; details: in vivo
# [24] = Drug metabolism in human liver microsomes after 30 mins at 4 uM; format: ADME; details: read-out: Drug metabolism
# Chain of Cathepsin S (Homo sapiens, UniProt P25774) (P25774 whole entry): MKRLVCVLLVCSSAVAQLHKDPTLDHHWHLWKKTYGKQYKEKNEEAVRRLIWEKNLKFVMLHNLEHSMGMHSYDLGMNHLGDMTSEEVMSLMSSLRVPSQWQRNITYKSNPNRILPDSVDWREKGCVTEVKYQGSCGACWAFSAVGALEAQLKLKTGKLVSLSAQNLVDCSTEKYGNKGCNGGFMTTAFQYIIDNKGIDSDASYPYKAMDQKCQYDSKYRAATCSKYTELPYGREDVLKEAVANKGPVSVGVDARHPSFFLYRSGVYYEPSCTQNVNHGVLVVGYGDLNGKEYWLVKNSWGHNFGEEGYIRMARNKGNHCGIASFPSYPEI
# Chain of Cathepsin S (Mus musculus, UniProt O70370) (O70370 whole entry): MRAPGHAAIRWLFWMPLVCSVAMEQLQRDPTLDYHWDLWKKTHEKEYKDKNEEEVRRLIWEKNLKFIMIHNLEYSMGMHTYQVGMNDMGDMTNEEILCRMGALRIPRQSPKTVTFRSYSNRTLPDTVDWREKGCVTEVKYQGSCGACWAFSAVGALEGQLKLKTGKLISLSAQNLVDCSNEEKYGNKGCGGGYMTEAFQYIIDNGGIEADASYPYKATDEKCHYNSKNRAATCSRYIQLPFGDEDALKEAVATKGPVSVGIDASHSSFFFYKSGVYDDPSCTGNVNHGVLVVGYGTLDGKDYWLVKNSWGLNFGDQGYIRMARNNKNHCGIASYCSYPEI
# Chain of CYP2C9 (P11712 whole entry): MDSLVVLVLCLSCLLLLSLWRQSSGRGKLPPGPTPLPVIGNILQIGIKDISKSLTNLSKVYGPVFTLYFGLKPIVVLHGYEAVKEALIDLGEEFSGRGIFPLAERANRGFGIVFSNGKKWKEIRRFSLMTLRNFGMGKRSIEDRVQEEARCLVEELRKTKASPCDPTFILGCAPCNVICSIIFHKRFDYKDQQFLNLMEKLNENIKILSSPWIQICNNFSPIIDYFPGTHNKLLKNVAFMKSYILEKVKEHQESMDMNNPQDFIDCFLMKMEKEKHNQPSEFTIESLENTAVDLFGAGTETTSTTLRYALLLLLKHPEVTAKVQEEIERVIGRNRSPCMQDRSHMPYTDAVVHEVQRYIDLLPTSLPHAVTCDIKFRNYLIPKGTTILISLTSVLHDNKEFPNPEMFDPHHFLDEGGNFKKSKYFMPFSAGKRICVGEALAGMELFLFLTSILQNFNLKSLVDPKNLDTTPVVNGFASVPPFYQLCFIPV
# Chain of CYP3A4 (P08684 whole entry): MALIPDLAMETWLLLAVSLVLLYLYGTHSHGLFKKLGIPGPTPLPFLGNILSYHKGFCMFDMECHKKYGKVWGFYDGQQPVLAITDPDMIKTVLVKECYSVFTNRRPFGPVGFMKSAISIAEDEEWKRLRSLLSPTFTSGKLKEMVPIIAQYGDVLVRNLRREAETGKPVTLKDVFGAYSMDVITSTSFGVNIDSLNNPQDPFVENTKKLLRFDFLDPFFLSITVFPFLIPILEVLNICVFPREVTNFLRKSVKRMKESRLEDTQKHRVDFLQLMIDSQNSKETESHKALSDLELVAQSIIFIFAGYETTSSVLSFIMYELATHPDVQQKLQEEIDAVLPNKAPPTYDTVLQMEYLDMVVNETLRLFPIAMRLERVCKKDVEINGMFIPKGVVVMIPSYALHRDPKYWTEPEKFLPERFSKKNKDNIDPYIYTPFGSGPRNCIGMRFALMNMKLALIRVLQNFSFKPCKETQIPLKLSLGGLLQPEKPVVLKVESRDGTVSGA
# Chain of CYP2D6 (P10635 whole entry): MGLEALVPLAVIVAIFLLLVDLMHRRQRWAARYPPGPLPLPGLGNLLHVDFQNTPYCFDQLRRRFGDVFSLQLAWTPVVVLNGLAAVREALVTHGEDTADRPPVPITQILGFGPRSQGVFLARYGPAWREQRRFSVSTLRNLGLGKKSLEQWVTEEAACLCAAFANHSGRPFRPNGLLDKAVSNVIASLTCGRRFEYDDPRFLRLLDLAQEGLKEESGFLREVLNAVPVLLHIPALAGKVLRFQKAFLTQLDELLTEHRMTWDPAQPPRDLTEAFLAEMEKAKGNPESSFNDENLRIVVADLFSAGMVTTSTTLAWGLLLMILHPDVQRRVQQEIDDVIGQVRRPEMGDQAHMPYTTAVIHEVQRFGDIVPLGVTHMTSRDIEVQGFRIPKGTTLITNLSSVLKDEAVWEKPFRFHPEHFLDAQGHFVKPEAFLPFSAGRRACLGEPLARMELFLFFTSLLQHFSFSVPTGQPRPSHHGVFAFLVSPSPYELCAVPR
# Chain of Procathepsin L (P07711 whole entry): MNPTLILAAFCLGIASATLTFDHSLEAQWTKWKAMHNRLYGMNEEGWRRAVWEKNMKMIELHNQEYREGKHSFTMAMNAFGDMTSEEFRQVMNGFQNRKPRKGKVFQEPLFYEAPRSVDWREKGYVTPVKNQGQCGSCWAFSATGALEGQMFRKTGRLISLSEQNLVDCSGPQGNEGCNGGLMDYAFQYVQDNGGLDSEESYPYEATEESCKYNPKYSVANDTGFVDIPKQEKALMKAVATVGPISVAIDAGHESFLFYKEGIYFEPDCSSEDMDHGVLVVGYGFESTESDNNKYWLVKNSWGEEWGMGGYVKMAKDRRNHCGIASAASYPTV
# Chain of hERG (Q12809 whole entry): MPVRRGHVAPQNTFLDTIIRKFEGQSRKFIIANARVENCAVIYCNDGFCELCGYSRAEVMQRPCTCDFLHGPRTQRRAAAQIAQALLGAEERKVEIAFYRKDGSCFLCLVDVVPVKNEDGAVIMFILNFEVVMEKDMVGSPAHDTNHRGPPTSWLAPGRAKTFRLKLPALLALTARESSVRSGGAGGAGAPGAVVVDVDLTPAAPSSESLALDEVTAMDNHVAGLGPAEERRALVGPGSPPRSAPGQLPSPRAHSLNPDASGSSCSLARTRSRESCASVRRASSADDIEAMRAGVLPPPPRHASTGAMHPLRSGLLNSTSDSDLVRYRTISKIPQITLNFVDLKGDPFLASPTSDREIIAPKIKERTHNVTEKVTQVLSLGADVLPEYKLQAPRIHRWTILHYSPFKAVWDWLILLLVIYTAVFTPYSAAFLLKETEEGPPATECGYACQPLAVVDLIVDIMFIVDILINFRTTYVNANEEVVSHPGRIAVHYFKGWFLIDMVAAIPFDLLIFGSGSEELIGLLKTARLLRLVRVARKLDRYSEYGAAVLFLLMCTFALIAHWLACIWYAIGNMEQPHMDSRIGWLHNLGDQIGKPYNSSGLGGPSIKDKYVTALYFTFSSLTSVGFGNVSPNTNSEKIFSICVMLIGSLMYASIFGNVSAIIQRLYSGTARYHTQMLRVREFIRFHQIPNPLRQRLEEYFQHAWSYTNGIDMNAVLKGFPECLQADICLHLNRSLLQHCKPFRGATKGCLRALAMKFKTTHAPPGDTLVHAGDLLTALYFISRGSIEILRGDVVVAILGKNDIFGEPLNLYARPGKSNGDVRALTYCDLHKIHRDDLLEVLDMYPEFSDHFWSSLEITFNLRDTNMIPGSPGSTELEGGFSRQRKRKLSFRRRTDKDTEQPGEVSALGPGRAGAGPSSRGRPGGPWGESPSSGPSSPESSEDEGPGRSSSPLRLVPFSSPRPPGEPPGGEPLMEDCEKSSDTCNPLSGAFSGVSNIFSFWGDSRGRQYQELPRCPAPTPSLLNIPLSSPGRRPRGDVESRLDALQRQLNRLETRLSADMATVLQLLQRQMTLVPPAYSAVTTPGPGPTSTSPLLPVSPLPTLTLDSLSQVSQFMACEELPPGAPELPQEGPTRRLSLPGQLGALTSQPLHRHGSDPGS
SMILES,inhibition (Rattus norvegicus),IC50 (Cathepsin S [1]) [nM],IC50 (Cathepsin S [2]) [nM],"metabolised at 0.5 h, 4 µM [4] [%]",inhibition (Mus musculus [6]),inhibition at 10 µM (CYP3A4) [%],clearance [8] [mL/min/kg],inhibition at 10 µM (CYP2C9) [%],pKa [9],logD [11],"metabolised at 0.5 h, 4 µM [12] [%]",logP [14],bioavailability [16] [%],inhibition at 10 µM (CYP2D6) [%],solubility [18] [µg/mL],permeability (MDCK) [%],"metabolised at 0.5 h, 4 µM [20] [%]",Vd [21] [L/kg],"metabolised at 0.5 h, 4 µM [24] [%]",also measured
O=C(N[C@@H]1CCCc2ccc(/N=C/N3CCCCCC3)cc21)c1ccc(Br)cc1,inactive,1570,1170,,,,,,,,,,,,,,,,,IC50 (Procathepsin L): > 100000 nM
CN1CCN(c2ccc3c(c2)C(NC(=O)c2ccccc2)CCC3)CC1 (centres undefined),inactive,3930,4000,,,,,,,,,,,,,,,,,
CN1CCN(C(=O)Nc2ccc3c(c2)C(NC(=O)c2ccccc2)CCC3)CC1 (centres undefined),inactive,2780,1290,,,,,,,,,,,,,,,,,
CNC(=O)O[C@H]1COc2ccc(N3CCN(C4COC4)CC3)cc2[C@@H]1NC(=O)c1ccc(F)cc1,inactive,1.67,7.7,< 20,Dose-dependent effect,< 15,< 4,< 15,5.11,1,< 20,2.24,> 75,< 15,1440,> 4,< 20,< 1,< 20,AUC(0-t) at 24 h [3]: 2330 ng·h/mL; Stability (Plasma [5]): Stable; inhibition in vivo at 30 mg/kg (Mus musculus [7]): 87%; inhibition at 100 µM (hERG): 6%; inhibition in vivo at 10 mg/kg (Mus musculus [10]): 87%; inhibition in vivo at 3 mg/kg (Mus musculus [13]): 83%; Stability (Plasma [15]): Stable; AUC(0-t) at 24 h [17]: 756 ng·h/mL; inhibition in vivo at 1 mg/kg (Mus musculus [19]): 58%; AUC(0-t) at 24 h [22]: 5880 ng·h/mL; AUC(0-t) at 24 h [23]: 35400 ng·h/mL
CNC(=O)O[C@H]1CCc2ccc(N3CCN(C4COC4)CC3)cc2[C@@H]1NC(=O)c1ccc(F)cc1,inactive,3.91,12.4,< 20,Dose-dependent effect,< 15,< 4,< 15,5,1.2,< 20,2.24,> 75,< 15,1130,> 4,< 20,< 1,< 20,
